{"source": "paper PMC3034256", "about": "(Chemistry & biology, 2011)", "key": {"Jurkat T cells": {"tested_on": "Jurkat T cells", "experiment": "TCR-mediated ERK1/2 activation in Jurkat T cells", "assay_type": "cell-based", "conditions": "2 h pretreatment (2 µM), 10 µg/mL anti-CD3"}, "[1]": {"tested_on": "transduced bone marrow LDMNCs (MIEG3, wild-type SHP2, SHP2/E76K)", "experiment": "Methylcellulose colony assay, GM-CSF-stimulated monocytic differentiation", "assay_type": "cell-based", "conditions": "2 µM, GM-CSF 1 ng/mL, 7 days, all cell types", "in_short": "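Transduced, EGFP-sorted bone marrow low-density mononuclear cells were plated at 8000 cells/mL in 0.9% methylcellulose medium (IMDM, 2 mM glutamine, 80 µM β-mercaptoethanol, 30% FBS) with GM-CSF 1 ng/mL, ± 2 µM test compound. Cultures were kept at 37 °C, 5% CO2 for 7 days. Total colonies and CFU-GM vs CFU-M morphology were scored by light microscopy; n=2.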"}, "HePTP": {"target": "T1, HePTP (Homo sapiens, UniProt P35236)", "T1 sequence (P35236 1-360)": "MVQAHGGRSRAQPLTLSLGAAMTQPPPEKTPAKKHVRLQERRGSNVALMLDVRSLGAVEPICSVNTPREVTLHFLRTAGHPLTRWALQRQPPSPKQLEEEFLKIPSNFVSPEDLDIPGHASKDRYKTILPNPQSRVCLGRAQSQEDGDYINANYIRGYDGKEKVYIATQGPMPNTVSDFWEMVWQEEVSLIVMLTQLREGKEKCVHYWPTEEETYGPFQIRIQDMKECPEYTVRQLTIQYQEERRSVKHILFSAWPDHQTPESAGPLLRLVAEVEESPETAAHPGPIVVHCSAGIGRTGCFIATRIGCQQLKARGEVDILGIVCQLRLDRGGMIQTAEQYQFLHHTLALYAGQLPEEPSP", "experiment": "PTP-catalyzed pNPP hydrolysis, HePTP", "assay_type": "biochemical", "in_short": "(§1)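 pNPP hydrolysis was run at 25 °C in 50 mM 3,3-dimethylglutarate, pH 7.0, 1 mM EDTA, ionic strength 0.15 M (NaCl). pNPP was fixed at each enzyme's experimentally determined Km, and reactions were started with enzyme. They were quenched with NaOH and corrected with no-enzyme controls. p-Nitrophenol was read at 405 nm. IC50 was fitted from AI/A0 = IC50/(IC50+[I]).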"}, "VHR": {"target": "VHR (Homo sapiens, UniProt P51452)", "sequence (P51452 whole entry, species assumed)": "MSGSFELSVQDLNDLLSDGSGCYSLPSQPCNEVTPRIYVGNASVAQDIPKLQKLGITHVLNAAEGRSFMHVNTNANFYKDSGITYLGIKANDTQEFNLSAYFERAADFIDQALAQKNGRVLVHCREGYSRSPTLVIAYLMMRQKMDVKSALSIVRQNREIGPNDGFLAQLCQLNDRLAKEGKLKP", "experiment": "PTP-catalyzed pNPP hydrolysis, VHR", "assay_type": "biochemical", "in_short": "as §1"}, "[2]": {"tested_on": "macrophage progenitor cells expressing MIEG3, wild-type SHP2, or SHP2/E76K", "experiment": "GM-CSF induced ERK1/2 activation in macrophage progenitors", "assay_type": "cell-based", "conditions": "2 µM for 2 hours, GM-CSF 50 ng/mL for 60 minutes", "in_short": "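Bone marrow low-density mononuclear cells were transduced (empty vector, wild-type SHP2 or SHP2/E76K), EGFP-sorted and grown 5 days in M-CSF 100 ng/mL to give macrophage progenitors. These were serum- and growth factor-starved 16 h, pretreated 2 h with DMSO or 2 µM test compound, then left unstimulated or given GM-CSF 50 ng/mL for 60 min. Extracts were immunoblotted for phospho-ERK1/2 and total ERK1/2.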"}, "CD45": {"target": "T2, CD45 (Homo sapiens, UniProt P08575)", "T2 sequence (P08575 26-1306)": "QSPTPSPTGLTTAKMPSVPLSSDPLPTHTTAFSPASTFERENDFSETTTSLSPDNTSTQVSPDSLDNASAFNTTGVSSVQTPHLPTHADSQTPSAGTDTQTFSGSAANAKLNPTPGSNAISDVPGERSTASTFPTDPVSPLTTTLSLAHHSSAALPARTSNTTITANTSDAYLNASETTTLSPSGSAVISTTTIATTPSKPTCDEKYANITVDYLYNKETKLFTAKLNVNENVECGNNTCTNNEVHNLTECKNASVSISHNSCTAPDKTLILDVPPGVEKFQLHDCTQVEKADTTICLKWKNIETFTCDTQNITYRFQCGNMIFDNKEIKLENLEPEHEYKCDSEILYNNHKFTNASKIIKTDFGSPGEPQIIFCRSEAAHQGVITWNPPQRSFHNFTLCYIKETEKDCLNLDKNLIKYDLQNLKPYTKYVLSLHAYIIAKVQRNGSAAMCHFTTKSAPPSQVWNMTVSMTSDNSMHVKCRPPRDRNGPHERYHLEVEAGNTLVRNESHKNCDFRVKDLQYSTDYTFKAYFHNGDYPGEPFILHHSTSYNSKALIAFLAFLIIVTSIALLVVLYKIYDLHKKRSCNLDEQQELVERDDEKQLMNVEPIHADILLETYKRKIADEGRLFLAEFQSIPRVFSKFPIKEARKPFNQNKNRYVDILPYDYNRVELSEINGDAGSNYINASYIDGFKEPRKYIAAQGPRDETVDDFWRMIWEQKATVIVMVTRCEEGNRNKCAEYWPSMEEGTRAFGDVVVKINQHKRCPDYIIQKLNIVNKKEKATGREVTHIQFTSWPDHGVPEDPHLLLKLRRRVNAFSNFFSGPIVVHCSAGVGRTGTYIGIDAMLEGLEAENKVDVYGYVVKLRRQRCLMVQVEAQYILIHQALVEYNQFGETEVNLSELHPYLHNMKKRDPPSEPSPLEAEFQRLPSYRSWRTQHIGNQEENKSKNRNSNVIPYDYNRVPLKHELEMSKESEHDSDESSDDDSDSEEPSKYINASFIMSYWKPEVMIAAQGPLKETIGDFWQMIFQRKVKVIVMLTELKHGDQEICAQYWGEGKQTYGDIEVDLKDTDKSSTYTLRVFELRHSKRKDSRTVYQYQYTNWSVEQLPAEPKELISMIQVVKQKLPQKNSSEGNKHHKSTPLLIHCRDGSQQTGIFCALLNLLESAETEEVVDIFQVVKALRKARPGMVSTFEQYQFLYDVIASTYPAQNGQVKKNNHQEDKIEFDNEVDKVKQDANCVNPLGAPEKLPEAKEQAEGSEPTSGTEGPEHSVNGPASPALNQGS", "experiment": "PTP-catalyzed pNPP hydrolysis, CD45", "assay_type": "biochemical", "in_short": "as §1"}}}
{"smiles": "C=C/C(=C/C(=O)C[C@H](C)C[C@@H](C)CC[C@H](O)[C@H](C)C(=O)C[C@@H](O)[C@H](C)[C@@H](C)OC(=O)C[C@@H](O)C1=C(C)C(=O)OC1=O)CC", "note": "[TTN, tautomycetin]", "values": [{"measurement": "effect on TCR-mediated ERK1/2 activation", "setting": "Jurkat T cells", "value": "strongly reduced"}, {"measurement": "effect on development of CFU-M", "setting": "[1]", "value": "reduced in all cells types"}, {"measurement": "IC50", "setting": "HePTP", "value": "> 50", "unit": "µM"}, {"measurement": "IC50", "setting": "VHR", "value": "> 50", "unit": "µM"}, {"measurement": "effect on ERK1/2 hyperactivation in SHP2/E76K-expressing cells", "setting": "[2]", "value": "effectively inhibited"}, {"measurement": "effect on GM-CSF induced ERK1/2 activation", "setting": "[2]", "value": "abrogated"}, {"measurement": "IC50", "setting": "CD45", "value": "> 50", "unit": "µM"}]}
